Published values from different studies.
Protocols differ between the studies behind these lines.
Target: Platelet-derived growth factor receptor beta (PDGFRB, Homo sapiens, UniProt P09619)

Compound	assay	setting	quantity	result
COCc1c(-c2cc3cc(C)cc(OC)c3s2)c2c(N)ncnn2c1CN1CCNC(=O)C1	cell-free assay, competition with immobilised ligand	1 µM	inhibition	86%
COc1ncccc1-c1cnn2ccc(N3CCN(C(=O)OC(C)C)CC3)nc12	binding, competition with immobilised ligand	1 µM	remaining binding	83%
C#Cc1n[nH]c2c(-c3cn([C@@H](C)c4ccccc4)c(=O)[nH]c3=O)cc(F)cc12	enzyme activity, inhibitor	0.1 µM	inhibition	3.1%
Cn1cc(-c2cccc(N3CCc4c(sc5c4CC(C)(C)C5)C3=O)c2CO)cc(Nc2ccncn2)c1=O	enzyme activity, inhibitor	1 µM	inhibition	3%
C#Cc1n[nH]c2c(-c3cn([C@@H](C)c4ccccn4)c(=O)[nH]c3=O)cc(F)cc12	enzyme activity, inhibitor	0.1 µM	inhibition	4%
Cn1cncc1[C@](O)(COc1ccc(C#N)cc1-c1ccc(OC(F)(F)F)cc1)c1ccc(C#N)cc1	cell-free assay, competition with immobilised ligand	1 µM	remaining binding	100%
Nc1ncc(-c2nc(N3CCOCC3)nc(N3CCOCC3)n2)c(C(F)F)n1	binding, competition with immobilised ligand	10 µM	remaining binding	69%
O=c1[nH]c2ccccc2n1C1CCN(Cc2ccc(-c3[nH]c4cc5ncnc5cc4nc3-c3ccccc3)cc2)CC1	enzyme activity	0.5 µM	remaining activity	102%
Cn1cc(-c2cc(F)cc(N3CCn4c(cc5c4CCCC5)C3=O)c2CO)cc(Nc2ccc(N3CCN(C4COC4)CC3)cn2)c1=O	enzyme activity, inhibitor	0.1 µM	inhibition	2%
CC(C)(C)c1cc(C=C(C#N)C#N)cc(Br)c1O	enzyme activity, inhibitor	0.5 µM	remaining activity	104%
N#CC1(c2ccccn2)CCN(Cc2cc(C(=O)O)c(=O)n3ccccc23)CC1	cell-free assay, competition with immobilised ligand	1 µM	remaining binding	100%
